Measurements taken from ChEMBL document CHEMBL4004850, “Rational design of reversible inhibitors for trehalose 6-phosphate phosphatases” (Eur J Med Chem, 2017).

Key:
[1] = Inhibition of Mycobacterium tuberculosis T6PP using T6P as substrate by Lineweaver-Burk plot analysis
In short: (§1)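 Continuous phosphate-release assay (EnzChek, MESG/purine nucleoside phosphorylase) at 25 °C. Initial velocities of T6P hydrolysis by T6PP were taken at varied T6P with inhibitor at 0, Ki and 2×Ki. Km and Vmax come from double-reciprocal plots.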

[2] = test system: Mycobacterium tuberculosis; assay: Inhibition of Mycobacterium tuberculosis T6PP using T6P as substrate assessed as fraction of enzyme unbound with compound by measuring ratio of initial velocities of T6P substrate hydrolysis in presence and absence of compound at 1 mM after 5 mins by BioMol green dye based HTS assay
In short: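 Mt-T6PP (5–25 nM, freshly purified) in 25 mM Hepes pH 7.5, 50 mM NaCl, 5 mM MgCl₂, 5% glycerol at 25 °C. T6P at Km. Initial velocity was measured with and without 1 mM inhibitor; released phosphate read as absorbance at 625 nm after 30 min incubation. VI/V is the unbound-enzyme fraction.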

[3] = test system: Mycobacterium tuberculosis; assay: Inhibition of Mycobacterium tuberculosis T6PP assessed as Vmax for substrate using T6P as substrate by Lineweaver-Burk plot analysis; in short: as §1
[4] = test system: Mycobacterium tuberculosis; assay: Inhibition of Mycobacterium tuberculosis T6PP assessed as Km for substrate using T6P as substrate at 1 mM by Lineweaver-Burk plot analysis; in short: as §1

Row | Structure (SMILES) | Ratio [2] | further results
1 | CCCCCCCCc1ccc(O[C@@H]2O[C@H](COS(=O)(=O)O)[C@@H](O)[C@H](O)[C@H]2O)cc1 | 0.42 | Ki [1]: > 300 µM
2 | O=S(=O)(O)OC[C@H]1O[C@H](OCc2ccccc2)[C@H](O)[C@@H](O)[C@@H]1O | 0.83 | –
3 | CCCCCCCCc1ccc(O[C@H]2O[C@H](COS(=O)(=O)O)[C@@H](O)[C@H](O)[C@H]2O)cc1 | – | Ki [1]: 100 µM
4 | O=S(=O)(O)OC[C@H]1O[C@@H](Oc2ccc(F)c(F)c2)[C@H](O)[C@@H](O)[C@@H]1O | 0.8 | –
5 | OC[C@H]1O[C@@H](n2cc(-c3ccccc3)nn2)[C@H](O)[C@@H](O)[C@@H]1O | 0.95 | –
6 | OC[C@H]1O[C@@H](Nc2ccccc2)[C@H](O)[C@@H](O)[C@@H]1O | 0.88 | –
7 | CO[C@H]1O[C@H](COS(=O)(=O)O)[C@@H](O)[C@H](O)[C@H]1OCc1ccccc1 | 1.01 | –
8 | CCCCCCc1ccc(O[C@@H]2O[C@H](COS(=O)(=O)O)[C@@H](O)[C@H](O)[C@H]2O)cc1 | – | Ki [1]: > 400 µM
9 | CO[C@H]1O[C@H](COS(=O)(=O)O)[C@@H](O)[C@H](OCc2ccccc2)[C@H]1O | 1.16 | –
10 | Nc1ccc(O[C@@H]2O[C@H](COS(=O)(=O)O)[C@@H](O)[C@H](O)[C@H]2O)cc1 | 1 | –
11 | O=Cc1ccccc1O[C@@H]1O[C@H](COS(=O)(=O)O)[C@@H](O)[C@H](O)[C@H]1O | 1.17 | –
12 | O=S(=O)(O)OCc1cccc(O[C@@H]2O[C@H](CO)[C@@H](O)[C@H](O)[C@H]2O)c1 | 0.96 | –
13 | O=S(=O)(O)OC[C@H]1O[C@@H](Oc2ccc(CO)cc2)[C@H](O)[C@@H](O)[C@@H]1O | 0.85 | –
14 | O=S(=O)(O)OC[C@H]1O[C@@H](Oc2cccc(CO)c2)[C@H](O)[C@@H](O)[C@@H]1O | 0.69 | –
15 | NS(=O)(=O)OCc1cccc(N[C@@H]2O[C@H](CO)[C@@H](O)[C@H](O)[C@H]2O)c1 | 1.17 | –
16 | O=[N+]([O-])c1ccc(O[C@@H]2O[C@H](COS(=O)(=O)O)[C@@H](O)[C@H](O)[C@H]2O)cc1 | 1.27 | –
17 | O=Cc1ccc(O[C@@H]2O[C@H](COS(=O)(=O)O)[C@@H](O)[C@H](O)[C@H]2O)cc1 | 0.87 | –
18 | OC[C@H]1O[C@H](Oc2ccccc2)[C@H](O)[C@@H](O)[C@@H]1O | 0.88 | –
19 | O=S(=O)(O)OC[C@H]1O[C@@H](Oc2ccc(-c3ccccc3)cc2)[C@H](O)[C@@H](O)[C@@H]1O | 0.58 | Vmax [3]: 0.0271 µM/s; Ki [1]: 1600 µM; Km [4]: 838 µM

Row | Structure (SMILES) | Ratio [2] | further results
20 | CCCCCCc1ccc(O[C@H]2O[C@H](COS(=O)(=O)O)[C@@H](O)[C@H](O)[C@H]2O)cc1 | – | Ki [1]: > 400 µM
21 | O=S(=O)(O)OC[C@H]1O[C@@H](n2cc(-c3ccccc3)nn2)[C@H](O)[C@@H](O)[C@@H]1O | 0.98 | –
22 | OC[C@H]1O[C@@H](NC(=S)Nc2ccccc2)[C@H](O)[C@@H](O)[C@@H]1O | 1.04 | –
23 | CC(=O)Nc1ccc(O[C@@H]2O[C@H](COS(=O)(=O)O)[C@@H](O)[C@H](O)[C@H]2O)cc1 | 0.94 | –
24 | OC[C@H]1O[C@@H](Oc2ccccc2)[C@H](O)[C@@H](O)[C@@H]1O | 0.81 | –
25 | O=S(=O)(O)OC[C@H]1O[C@@H](Oc2ccccc2)[C@H](O)[C@@H](O)[C@@H]1O | 0.94 | –
26 | O=S(=O)(O)OC[C@H]1O[C@H](Oc2ccccc2)[C@H](O)[C@@H](O)[C@@H]1O | 1.17 | –
27 | O=S(=O)(O)OC[C@H]1O[C@@H](Oc2cccc3ccccc23)[C@H](O)[C@@H](O)[C@@H]1O | 0.85 | –
28 | O=Cc1cccc(O[C@@H]2O[C@H](COS(=O)(=O)O)[C@@H](O)[C@H](O)[C@H]2O)c1 | 0.67 | Vmax [3]: 0.247 µM/s; Ki [1]: 1700 µM; Km [4]: 712 µM
29 | O=S(=O)(O)OC[C@H]1O[C@@H](Oc2ccccc2CO)[C@H](O)[C@@H](O)[C@@H]1O | 0.89 | –
30 | O=S(=O)(O)OC[C@H]1O[C@H](O[C@H]2O[C@H](CO)[C@@H](O)[C@H](O)[C@H]2O)[C@H](O)[C@@H](O)[C@@H]1O | 0.43 | Ki [1]: 130 µM
31 | CO[C@H]1O[C@H](COS(=O)(=O)O)[C@@H](OCc2ccccc2)[C@H](O)[C@H]1O | 1.11 | –
32 | O=P(O)(O)OC[C@H]1O[C@@H](Oc2ccccc2)[C@H](O)[C@@H](O)[C@@H]1O | 0.94 | –
33 | COc1cc(C=O)cc(OC)c1O[C@@H]1O[C@H](COS(=O)(=O)O)[C@@H](O)[C@H](O)[C@H]1O | 1.09 | –
34 | CO[C@H]1O[C@H](COS(=O)(=O)O)[C@@H](O)[C@H](O)[C@H]1O | 0.91 | –
35 | O=S(=O)(O)OC[C@H]1O[C@H](O)[C@H](O)[C@@H](O)[C@@H]1O | 0.97 | –
36 | CCCCCCCCO[C@@H]1O[C@H](COS(=O)(=O)O)[C@@H](O)[C@H](O)[C@H]1O | 0.83 | –
37 | OC[C@H]1O[C@H](O[C@H]2O[C@H](CO)[C@@H](O)[C@H](O)[C@H]2O)[C@H](O)[C@@H](O)[C@@H]1O [TREHALOSE] | 0.83 | –
